This is an account of results in ChEMBL document CHEMBL4373700, “Synthesis and Structure-Activity Relationship Correlations of Gnidimacrin Derivatives as Potent HIV-1 Inhibitors and HIV Latency Reversing Agents” (J Med Chem, 2019).

In general, IC50 refers to the concentration needed to halve the response being measured. Broadly, the CC50 is the concentration that lowers cell viability or growth by half. A high value points to lower toxicity to the cells. The EC50 is the concentration giving half of the maximal effect.

Data set [1] can be described thus: Agonist activity at Protein kinase C in human MT4 cells infected with HIV-1 NL4-3 assessed as inhibition of viral replication measured on day 3 post-infection by Nano-Glo luciferase assay.
A further data set concerns MT4. The experiment in a line: Cytotoxicity against human MT4 cells measured after 3 days by CytoTox-Glo assay. The class given is cell-based. Particulars: mt4, 72 h. The gist of the method:
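MT4 cells cultured with a range of compound concentrations for 3 days. Viability by CytoTox-Glo, run per the manufacturer's protocol. CC50 is the concentration causing a 50% drop in viability.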

A further data set concerns the target Protein kinase C (PKC). The experiment in a line: Agonist activity at Protein kinase C in human U1 cells infected with HIV-1 NL4-3 assessed as induction of HIV-1 p24 production after 72 hrs by ELISA. The format is cell-based. In short, it runs like this:
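Latency model: U1 cells (2 × 10^5 cells/mL) incubated with a range of compound concentrations at 37 °C for 72 h. p24 in the supernatant measured by ELISA. EC50 is the concentration giving 50% of maximal p24 induction, from nonlinear regression.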

Structures are written as SMILES.

Regarding `C=C(C)[C@]12C[C@@H](COC(=O)c3ccccc3)[C@@]34OC5(O[C@@H]1[C@@H]3[C@@H]1O[C@]1(COC(=O)/C=C/c1ccc(OC)cc1)[C@@H](O)[C@@]1(O)[C@H]4[C@H]([C@H](C)[C@@H]1OC(=O)c1ccccc1)[C@H](C)CCCCCC[C@H]5O)O2`, in data set [1], the IC50 is listed as > 1 nM. Besides, the CC50 with MT4 was > 1 nM.

For `C=C(C)[C@]12C[C@@H](COC(=O)c3ccccc3)[C@@]34OC5(O[C@@H]1[C@@H]3[C@@H]1O[C@]1(CO)[C@@H](O)[C@@]1(O)[C@H]4[C@H]([C@H](C)[C@@H]1OC(=O)c1ccc([N+](=O)[O-])cc1)[C@H](C)CCCCCC[C@H]5O)O2`, the concentration for half-maximal inhibition (IC50) in data set [1] was 0.22 nM. In the data set with MT4, the 50% cytotoxic concentration (CC50) was > 1 nM.

As to `C=C(C)[C@]12C[C@@H](COC(=O)c3ccccc3)[C@@]34OC5(O[C@@H]1[C@@H]3[C@@H]1O[C@]1(COC(C)=O)[C@@H](O)[C@@]1(O)[C@H]4[C@H]([C@H](C)[C@@H]1OC(=O)c1ccccc1)[C@H](C)CCCCCC[C@H]5O)O2`, in data set [1], the IC50 was > 1 nM. Moreover, the CC50 with MT4 was > 1 nM.

With `C=C(C)[C@]12C[C@@H](COC(=O)c3ccccc3)[C@@]34OC5(O[C@@H]1[C@@H]3[C@@H]1O[C@]1(CO)[C@@H](O)[C@@]1(O)[C@H]4[C@H]([C@H](C)[C@@H]1OC(=O)c1ccccc1)[C@H](C)CCCCCC[C@H]5OC(=O)/C=C/c1ccccc1)O2`, in data set [1], the IC50 is > 1 nM. For the same compound, the CC50 in the data set with MT4 was > 1 nM.

For the compound `C=C(C)[C@]12C[C@@H](COC(=O)c3ccccc3)[C@@]34OC5(O[C@@H]1[C@@H]3[C@@H]1O[C@]1(CO)[C@@H](OC(=O)c1ccccc1)[C@@]1(O)[C@H]4[C@H]([C@H](C)[C@@H]1OC(=O)c1ccccc1)[C@H](C)CCCCCC[C@H]5O)O2`, the IC50 in data set [1] is listed as > 1 nM. In addition, the CC50 in the data set with MT4 was > 1 nM.

Consider `C=C(C)[C@]12C[C@@H](COC(=O)c3ccccc3)[C@@]34OC5(O[C@@H]1[C@@H]3[C@@H]1O[C@]1(COC(=O)c1ccccc1)[C@@H](O)[C@@]1(O)[C@H]4[C@H]([C@H](C)[C@@H]1OC(=O)c1ccccc1)[C@H](C)CCCCCC[C@H]5OC(=O)c1ccccc1)O2`, for which the IC50 in data set [1] is > 1 nM. Also, the CC50 in the data set on MT4 is > 1 nM.

Take `C=C(C)[C@]12C[C@@H](COC(=O)c3ccccc3)[C@@]34OC5(O[C@@H]1[C@@H]3[C@@H]1O[C@]1(COC(C)=O)[C@@H](OC(C)=O)[C@@]1(O)[C@H]4[C@H]([C@H](C)[C@@H]1OC(=O)c1ccccc1)[C@H](C)CCCCCC[C@H]5OC(C)=O)O2`: in data set [1], the 50% inhibitory concentration (IC50) is recorded as > 1 nM. Further, the CC50 with MT4 was > 1 nM.

`C=C(C)[C@]12C[C@@H](COC(=O)c3ccccc3)[C@@]34OC5(O[C@@H]1[C@@H]3[C@@H]1O[C@]1(COC(=O)C(C)(C)CC(=O)O)[C@@H](O)[C@@]1(O)[C@H]4[C@H]([C@H](C)[C@@H]1OC(=O)c1ccccc1)[C@H](C)CCCCCC[C@H]5O)O2`: the IC50 in data set [1] was > 1 nM. In addition, the CC50 in the data set with MT4 was > 1 nM.

For `C=C(C)[C@]12C[C@@H](COC(=O)c3ccccc3)[C@@]34OC5(O[C@@H]1[C@@H]3[C@@H]1O[C@]1(CO)[C@@H](O)[C@@]1(O)[C@H]4[C@H]([C@H](C)[C@@H]1OC(=O)c1ccccc1)[C@H](C)CCCCCC[C@H]5OC(=O)c1ccc3ccccc3c1)O2`, in data set [1], the IC50 was > 1 nM. In addition, the CC50 in the data set on MT4 was > 1 nM.

On to `C=C(C)[C@]12C[C@@H](COC(=O)c3ccccc3)[C@@]34OC5(O[C@@H]1[C@@H]3[C@@H]1O[C@]1(COC(=O)[C@@]13CC[C@@](C)(C(=O)O1)C3(C)C)[C@@H](O)[C@@]1(O)[C@H]4[C@H]([C@H](C)[C@@H]1OC(=O)c1ccccc1)[C@H](C)CCCCCC[C@H]5O)O2`, for which the IC50 in data set [1] is > 1 nM. In addition, in the data set on MT4, the CC50 is > 1 nM.

For the compound `C=C(C)[C@]12C[C@@H](CO)[C@@]34OC5(O[C@@H]1[C@@H]3[C@@H]1O[C@]1(CO)[C@@H](O)[C@@]1(O)[C@H]4[C@H]([C@H](C)[C@@H]1O)[C@H](C)CCCCCC[C@H]5O)O2`, the IC50 in data set [1] is > 1 nM. In the data set on MT4, the half-maximal cytotoxic concentration (CC50) was > 1 nM.

For `C=C(C)[C@]12C[C@@H](COC(=O)c3ccccc3)[C@@]34OC5(O[C@@H]1[C@@H]3[C@@H]1O[C@]1(COC(=O)C1(C)COC(C)(C)OC1)[C@@H](O)[C@@]1(O)[C@H]4[C@H]([C@H](C)[C@@H]1OC(=O)c1ccccc1)[C@H](C)CCCCCC[C@H]5O)O2`, the half-inhibitory concentration (IC50) in data set [1] is recorded as > 1 nM. In the data set with MT4, the half-maximal cytotoxic concentration (CC50) was > 1 nM.

On to `C=C(C)[C@]12C[C@@H](COC(=O)c3ccccc3)[C@@]34OC5(O[C@@H]1[C@@H]3[C@@H]1O[C@]1(COC(=O)CC(C)(C)C(=O)O)[C@@H](O)[C@@]1(O)[C@H]4[C@H]([C@H](C)[C@@H]1OC(=O)c1ccccc1)[C@H](C)CCCCCC[C@H]5O)O2`, for which the IC50 in data set [1] was > 1 nM. Besides, the CC50 with MT4 is > 1 nM.

`C=C(C)[C@]12C[C@@H](COC(=O)c3ccccc3)[C@@]34OC5(O[C@@H]1[C@@H]3[C@@H]1O[C@]1(CO)[C@@H](O)[C@@]1(O)[C@H]4[C@H]([C@H](C)[C@@H]1OC(=O)/C=C/c1ccccc1)[C@H](C)CCCCCC[C@H]5O)O2`: in data set [1], the IC50 is > 1 nM. In addition, the CC50 with MT4 is > 1 nM.

On to `C=C(C)[C@]12C[C@@H](COC(=O)c3ccccc3)[C@@]34OC5(O[C@@H]1[C@@H]3[C@@H]1O[C@]1(CO)[C@@H](O)[C@@]1(O)[C@H]4[C@H]([C@H](C)[C@@H]1OC(=O)c1ccccc1)[C@H](C)CCCCCC[C@H]5OC(=O)c1ccccc1)O2`, for which the IC50 in data set [1] was > 1 nM. The CC50 in the data set with MT4 is > 1 nM.

Take `C=C(C)[C@]12C[C@@H](COC(=O)c3ccccc3)[C@@]34OC5(O[C@@H]1[C@@H]3[C@@H]1O[C@]1(CO)[C@@H](O)[C@@]1(O)[C@H]4[C@H]([C@H](C)[C@@H]1OC(=O)c1ccccc1)[C@H](C)CCCCCC[C@H]5OC(C)=O)O2`: the IC50 in data set [1] was determined as 0.09 nM. Moreover, the CC50 in the data set with MT4 was > 1 nM.

Turning to `C=C(C)[C@]12C[C@@H](COC(=O)c3ccccc3)[C@@]34OC5(O[C@@H]1[C@@H]3[C@@H]1O[C@]1(COC(=O)CCC(=O)O)[C@@H](O)[C@@]1(O)[C@H]4[C@H]([C@H](C)[C@@H]1OC(=O)c1ccccc1)[C@H](C)CCCCCC[C@H]5O)O2`, the half-inhibitory concentration (IC50) in data set [1] is > 1 nM. In the data set on MT4, the CC50 was > 1 nM.

Take `CC(C)[C@]12C[C@@H](COC(=O)c3ccccc3)[C@@]34OC5(O[C@@H]1[C@@H]3[C@@H]1O[C@]1(CO)[C@@H](O)[C@@]1(O)[C@H]4[C@H]([C@H](C)[C@@H]1OC(=O)c1ccccc1)[C@H](C)CCCCCC[C@H]5O)O2`: the IC50 in data set [1] worked out at 0.18 nM. In addition, the CC50 in the data set with MT4 is > 1 nM.

Regarding `C=C(C)[C@]12C[C@@H](COC(=O)c3ccccc3)[C@@]34OC5(O[C@@H]1[C@@H]3[C@@H]1O[C@]1(CO)[C@@H](O)[C@@]1(O)[C@H]4[C@H]([C@H](C)[C@@H]1OC(=O)c1ccccc1)[C@H](C)CCCCCC[C@H]5OC(=O)c1ccc(OC)cc1)O2`, in data set [1], the IC50 is reported as > 1 nM. In addition, the CC50 in the data set with MT4 is > 1 nM.

Turning to `C=C(C)[C@]12C[C@@H](COC(=O)c3ccccc3)[C@@]34OC5(O[C@@H]1[C@@H]3[C@@H]1O[C@]1(CO)[C@@H](O)[C@@]1(O)[C@H]4[C@H]([C@H](C)[C@@H]1OC(=O)c1ccccc1)[C@H](C)CCCCCC[C@H]5OC(=O)c1ccc([N+](=O)[O-])cc1)O2`, the IC50 in data set [1] was > 1 nM. Also, in the data set with MT4, the CC50 is > 1 nM.

For the compound `C=C(C)[C@]12C[C@@H](COC(=O)c3ccccc3)[C@@]34OC5(O[C@@H]1[C@@H]3[C@@H]1O[C@]1(CO)[C@@H](O)[C@@]1(O)[C@H]4[C@H]([C@H](C)[C@@H]1O)[C@H](C)CCCCCC[C@H]5O)O2`, the IC50 in data set [1] is on record as > 1 nM. Also, the CC50 in the data set on MT4 is > 1 nM.

On to `C=C(C)[C@]12C[C@@H](COC(=O)c3ccccc3)[C@@]34OC5(O[C@@H]1[C@@H]3[C@@H]1O[C@]1(COC(=O)c1ccccc1)[C@@H](O)[C@@]1(O)[C@H]4[C@H]([C@H](C)[C@@H]1OC(=O)c1ccccc1)[C@H](C)CCCCCC[C@H]5O)O2`, for which, in data set [1], the IC50 is listed as > 1 nM. Besides, the CC50 in the data set on MT4 is > 1 nM.

Turning to `C=C(C)[C@]12C[C@@H](COC(=O)c3ccccc3)[C@@]34OC5(O[C@@H]1[C@@H]3[C@@H]1O[C@]1(CO)C(=O)[C@@]1(O)[C@H]4[C@H]([C@H](C)[C@@H]1OC(=O)c1ccccc1)[C@H](C)CCCCCC[C@H]5O)O2`, the 50% inhibitory concentration (IC50) in data set [1] is > 1 nM. For the same compound, the EC50 at Protein kinase C (PKC) is given as > 3.9 nM. Also, the cytotoxic concentration (CC50) in the data set on MT4 was > 1 nM.

For the compound `C=C(C)[C@]12C[C@@H](COC(=O)c3ccccc3)[C@@]34OC5(O[C@@H]1[C@@H]3[C@@H]1O[C@]1(CO)[C@@H](O)[C@@]1(O)[C@H]4[C@H]([C@H](C)[C@@H]1OC(=O)c1ccccc1)[C@H](C)CCCCCC[C@H]5OC(=O)/C(C)=C/C)O2`, the IC50 in data set [1] was > 1 nM. The CC50 with MT4 is > 1 nM.

Turning to `C=C(C)[C@]12C[C@@H](COC(=O)c3ccccc3)[C@@]34OC5(O[C@@H]1[C@@H]3[C@@H]1O[C@]1(CO)[C@@H](OC(C)=O)[C@@]1(O)[C@H]4[C@H]([C@H](C)[C@@H]1OC(=O)c1ccccc1)[C@H](C)CCCCCC[C@H]5O)O2`, the IC50 in data set [1] is given as > 1 nM. Besides, the half-maximal cytotoxic concentration (CC50) with MT4 is > 1 nM.

With `C=C(C)[C@]12C[C@@H](COC(=O)c3ccccc3)[C@@]34OC5(O[C@@H]1[C@@H]3[C@@H]1O[C@]1(CO)[C@@H](O)[C@@]1(O)[C@H]4[C@H]([C@H](C)[C@@H]1OC(=O)c1ccc(OC)cc1)[C@H](C)CCCCCC[C@H]5O)O2`, in data set [1], the half-maximal inhibitory concentration (IC50) is reported as 0.17 nM. For the same compound, the CC50 in the data set on MT4 was > 1 nM.
